Data set [1] has as its target Cystic fibrosis transmembrane conductance regulator (Homo sapiens, UniProt P13569, H148Q). Nature of the data set: Activation of human CFTR expressed in FRT cells co-expressing YFP H148Q mutant assessed as increase in forskolin-stimulated iodide influx measured after 10 mins by fluorescence assay. In kind it is cell-based. An outline of the steps:
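FRT cells stably coexpressing human wild-type CFTR and YFP-H148Q, near-confluent; washed with PBS, then 10 min in PBS with test compound and 125 nM forskolin. YFP fluorescence recorded 2 s baseline and 12 s after iodide addition (final 140 mM). Iodide influx rates fitted to concentration–response curves for EC50.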

Data set [2] relates to Mus musculus. Nature of the data set: Suppression of constipation in po dosed loperamide-induced CD1 mouse acute constipation model assessed as normalization of stool water content administered 1 hr prior to loperamide addition measured after 3 hrs. In kind it is functional. The procedure, abridged: (§1)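 CD1 mice, 8–10 weeks; compound or vehicle (saline, 5% DMSO, 10% Kolliphor HS 15) given orally at 0, 0.1, 0.3, 1, 3 or 10 mg/kg 1 h before loperamide 0.3 mg/kg ip. Stool collected 3 h in metabolic cages; weight, pellet count and water content (wet/dry weights). Mean ± SEM, 4 mice per group.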

Data set [3] can be described thus: Effect on cAMP levels in Fischer rat thyroid cells at 10 uM incubated for 10 mins by immunoassay. In kind it is ADME, cell-based. Conditions: thyroid cell. An outline of the steps: (§2)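 FRT cells incubated 10 min with 10 μM compound, without or with 90 nM forskolin, then cellular cAMP measured. Positive controls: forskolin 100 nM and 20 μM, forskolin + IBMX (20 μM + 100 μM). Mean ± SEM, n = 4.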
A general note: Cyclic AMP is a second messenger, typically raised through Gs and lowered through Gi signalling.

The nature of data set [4]: Elevation of cytoplasmic calcium levels in Fischer rat thyroid cells at 10 uM after 5 mins by Fluo-4 based fluorescence assay. Particulars: thyroid cell.
For data set [5], the target named is T1, Anoctamin-1 (Homo sapiens) (UniProt Q5XXA6).
T1 sequence (whole entry): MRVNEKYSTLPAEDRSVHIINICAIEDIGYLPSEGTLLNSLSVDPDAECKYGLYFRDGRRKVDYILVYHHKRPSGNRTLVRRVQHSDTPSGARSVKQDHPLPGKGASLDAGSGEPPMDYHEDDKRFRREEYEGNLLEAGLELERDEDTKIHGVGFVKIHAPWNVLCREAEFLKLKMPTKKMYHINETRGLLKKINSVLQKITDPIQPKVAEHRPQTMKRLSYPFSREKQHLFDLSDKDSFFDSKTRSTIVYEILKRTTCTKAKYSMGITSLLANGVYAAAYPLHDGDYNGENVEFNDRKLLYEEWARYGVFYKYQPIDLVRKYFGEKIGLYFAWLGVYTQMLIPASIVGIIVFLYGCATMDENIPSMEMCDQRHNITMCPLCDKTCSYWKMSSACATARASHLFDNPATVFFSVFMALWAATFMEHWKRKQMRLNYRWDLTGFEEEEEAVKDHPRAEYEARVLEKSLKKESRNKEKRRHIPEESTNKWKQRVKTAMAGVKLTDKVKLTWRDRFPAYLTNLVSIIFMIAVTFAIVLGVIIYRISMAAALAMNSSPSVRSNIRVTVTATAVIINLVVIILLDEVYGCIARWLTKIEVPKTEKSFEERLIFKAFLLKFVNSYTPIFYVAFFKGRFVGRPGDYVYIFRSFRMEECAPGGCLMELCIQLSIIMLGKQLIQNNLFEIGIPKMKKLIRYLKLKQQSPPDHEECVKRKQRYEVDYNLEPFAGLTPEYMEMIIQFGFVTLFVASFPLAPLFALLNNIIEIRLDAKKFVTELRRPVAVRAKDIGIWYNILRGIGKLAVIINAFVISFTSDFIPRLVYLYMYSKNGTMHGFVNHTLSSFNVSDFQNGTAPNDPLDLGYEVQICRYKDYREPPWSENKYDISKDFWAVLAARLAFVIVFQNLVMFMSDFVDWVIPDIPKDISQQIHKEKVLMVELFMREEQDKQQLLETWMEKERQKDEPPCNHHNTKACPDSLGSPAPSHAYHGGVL
Put plainly: Activation of human TMEM16A expressed in FRT cells co-expressing YFP assessed as increase in iodide influx at 10 uM measured after 10 mins by fluorescence assay. In kind it is cell-based. An outline of the steps: (§3)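 FRT cells coexpressing YFP and TMEM16A; continuous single-well YFP fluorescence for 2 s before and 12 s after addition of iodide solution (final 140 mM iodide). Activation read with iodide alone, inhibition with iodide plus ATP; compound at 10 μM. Iodide influx rate calculated from fluorescence quenching.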

For data set [6], the target named is T1, Anoctamin-1 (Homo sapiens). Nature of the data set: Inhibition of human TMEM16A expressed in FRT cells co-expressing YFP assessed as decrease in iodide influx at 10 uM measured after 10 mins in presence of ATP by fluorescence assay. In kind it is cell-based. An outline of the steps: as §3
The target of data set [7] is Cystic fibrosis transmembrane conductance regulator (Homo sapiens, UniProt P13569). Nature of the data set: Activation of human CFTR expressed in forskolin-stimulated basolateral membrane permeabilized FRT cells assessed as increase in short-circuit current amplitude after 30 mins by voltage clamp method. In kind it is cell-based. An outline of the steps: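 Short-circuit current in FRT cells expressing human wild-type CFTR grown on porous filters, with a transepithelial chloride gradient and permeabilized basolateral membrane. Low-concentration forskolin added first, then cumulative activator concentrations, finally 10 μM CFTRinh-172. EC50 from concentration–response, mean ± SEM, n = 3.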

The test system of data set [8] is Mus musculus. Nature of the data set: Suppression of constipation in po dosed loperamide-induced CD1 mouse acute constipation model assessed as normalization of pellet number administered 1 hr prior to loperamide addition measured after 3 hrs. In kind it is functional. An outline of the steps:
as §1

The species entered for data set [9] is Homo sapiens. Put plainly: Activation of calcium-activated chloride channel in human HT29 cells co-expressing YFP at 10 uM after 10 mins presence of iodide by fluorescence assay. In kind it is cell-based.
A short description of data set [10]: Effect on forskolin-stimulated cAMP levels in Fischer rat thyroid cells at 10 uM incubated for 10 mins by immunoassay. In kind it is ADME, cell-based. Conditions: thyroid cell. An outline of the steps: as §2
Data set [11] is filed under the species Homo sapiens. Put plainly: Inhibition of calcium-activated chloride channel in human HT29 cells co-expressing YFP assessed as reduction in ATP-stimulated calcium levels at 10 uM preincubated for 10 mins followed by ATP addition in presence of iodide by fluorescence assay. In kind it is cell-based.

Activity calls are given as the source filed them. The rule behind the calls is not given here.

Results on 18 compounds are retold here after ChEMBL document CHEMBL4007437, “High-Potency Phenylquinoxalinone Cystic Fibrosis Transmembrane Conductance Regulator (CFTR) Activators” (J Med Chem, 2017).

Broadly, the EC50 is the midpoint of the concentration-response curve. One may read the ED50 as the dose at which the effect has come halfway, by size or by number of responders.

Sequence of Cystic fibrosis transmembrane conductance regulator (Homo sapiens, UniProt P13569, H148Q) (P13569 whole entry, looked up, stated change not applied): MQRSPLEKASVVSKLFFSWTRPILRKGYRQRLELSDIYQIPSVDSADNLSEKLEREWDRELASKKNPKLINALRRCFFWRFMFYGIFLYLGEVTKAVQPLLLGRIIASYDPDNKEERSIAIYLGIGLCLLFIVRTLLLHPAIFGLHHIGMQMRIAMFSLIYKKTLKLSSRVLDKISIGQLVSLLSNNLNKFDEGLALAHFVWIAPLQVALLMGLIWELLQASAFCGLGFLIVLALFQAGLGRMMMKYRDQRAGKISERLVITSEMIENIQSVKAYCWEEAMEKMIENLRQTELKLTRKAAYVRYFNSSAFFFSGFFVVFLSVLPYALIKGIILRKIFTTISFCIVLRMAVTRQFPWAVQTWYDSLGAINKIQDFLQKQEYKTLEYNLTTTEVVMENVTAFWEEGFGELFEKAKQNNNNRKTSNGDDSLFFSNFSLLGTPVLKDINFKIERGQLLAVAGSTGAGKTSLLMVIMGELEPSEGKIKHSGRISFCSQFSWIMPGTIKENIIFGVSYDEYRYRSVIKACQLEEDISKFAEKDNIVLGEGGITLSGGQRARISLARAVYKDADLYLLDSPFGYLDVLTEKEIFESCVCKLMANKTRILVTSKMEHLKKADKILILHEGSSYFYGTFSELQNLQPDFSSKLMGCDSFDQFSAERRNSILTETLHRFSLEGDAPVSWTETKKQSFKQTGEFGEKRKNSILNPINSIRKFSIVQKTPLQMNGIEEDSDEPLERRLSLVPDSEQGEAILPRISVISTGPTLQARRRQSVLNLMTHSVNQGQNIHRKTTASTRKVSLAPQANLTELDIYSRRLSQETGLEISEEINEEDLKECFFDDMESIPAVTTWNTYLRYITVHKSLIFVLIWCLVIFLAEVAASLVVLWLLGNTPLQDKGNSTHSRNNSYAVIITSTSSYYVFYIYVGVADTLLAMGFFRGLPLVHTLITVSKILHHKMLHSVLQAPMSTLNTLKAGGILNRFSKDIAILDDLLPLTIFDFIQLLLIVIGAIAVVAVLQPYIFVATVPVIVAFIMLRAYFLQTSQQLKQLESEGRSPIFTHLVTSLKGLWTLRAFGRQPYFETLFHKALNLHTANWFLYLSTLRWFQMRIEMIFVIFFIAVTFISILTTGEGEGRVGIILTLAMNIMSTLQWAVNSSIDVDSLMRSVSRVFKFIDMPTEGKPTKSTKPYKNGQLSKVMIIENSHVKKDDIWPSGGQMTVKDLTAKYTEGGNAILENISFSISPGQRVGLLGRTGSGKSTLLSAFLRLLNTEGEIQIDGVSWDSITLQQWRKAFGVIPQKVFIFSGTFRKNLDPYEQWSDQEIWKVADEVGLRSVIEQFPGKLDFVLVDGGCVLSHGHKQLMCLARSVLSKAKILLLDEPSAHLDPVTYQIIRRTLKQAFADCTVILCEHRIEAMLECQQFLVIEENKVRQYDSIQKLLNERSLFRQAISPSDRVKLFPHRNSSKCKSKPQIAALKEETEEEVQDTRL

For the compound `O=c1c(-c2cccc([N+](=O)[O-])c2)nc2ccc(Br)cc2n1Cc1ccccc1`, the EC50 result in data set [1] is “Not Active”.
`Fc1ccc2nc3n(Cc4ccccc4)c4ccc(C(F)(F)F)cc4nc-3c2c1`: the EC50 in data set [1] (read-out: EC50) was greater than 10 µM.
As to `Cc1cccc2nc(-c3cccc([N+](=O)[O-])c3)c(=O)n(Cc3ccccc3)c12`, the EC50 in [1] (read-out: EC50) is greater than 10 µM.
Still for that read-out and setting: the result for `O=[N+]([O-])c1ccc2nc3n(Cc4ccccc4)c4ccc(C(F)(F)F)cc4nc-3c2c1` reads greater than 10 µM; that for `COC(=O)c1ccc([N+](=O)[O-])c(-c2nc3ccccc3n(Cc3ccccc3)c2=O)c1`, 9.9 µM.
In the case of `Cc1cc2nc(-c3cccc([N+](=O)[O-])c3)c(=O)n(Cc3ccccc3)c2cc1C`, in data set [1] (read-out: EC50), the EC50 is greater than 10 µM.
The same measure, in the same setting: with `Cn1c(=O)c(-c2cccc([N+](=O)[O-])c2)nc2ccccc21` the figure was greater than 10 µM; with `O=c1[nH]c2ccccc2nc1-c1cccc([N+](=O)[O-])c1`, greater than 10 µM.
Take `O=c1c(-c2cccc([N+](=O)[O-])c2)nc2ccccc2n1Cc1ccccc1`: the ED50 in the data set on Mus musculus [2] and in the data set with Mus musculus [8] was less than 1 mg/kg in each case. Also, the Activity entry was “Non-Toxic” in data set [3], “Non-Toxic” in [4], “Dose-dependent effect” in data set [7] and “Non-Toxic” in data set [10]. Also, the outcome (in data set [5]; in the data set listed under Homo sapiens [9]) was inactive. For the same compound, the inhibition entry (in data set [6]; in the data set listed under Homo sapiens [11]) was “inactive” each time.
Turning to `O=c1c(-c2cccc([N+](=O)[O-])c2)nc2cc(F)c(F)cc2n1Cc1ccccc1`, in data set [1] (read-out: EC50), the EC50 is greater than 10 µM.
The same measure, in the same setting: with `O=C(O)c1ccc([N+](=O)[O-])c(-c2nc3ccccc3n(Cc3ccccc3)c2=O)c1` the figure was greater than 10 µM.
Consider `N#Cc1cccc(-c2nc3ccccc3n(Cc3ccccc3)c2=O)c1`, for which, in data set [1] (read-out: EC50), the EC50 was 1 µM.
Turning to `O=c1c(-c2cccc([N+](=O)[O-])c2)nc2ccccc2n1Cc1cccs1`, the EC50 in data set [1] (read-out: EC50) is 0.01 µM. Besides, in data set [7], the Activity result was “Dose-dependent effect” and the EC50 worked out at 0.07 µM.
As to `O=c1c(-c2cccc([N+](=O)[O-])c2)nc2cc(Cl)c(Cl)cc2n1Cc1ccccc1`, in data set [1] (read-out: EC50), the EC50 is greater than 10 µM.
Same read-out and setting: the result for `CC(=O)Nc1ccc([N+](=O)[O-])cc1-c1nc2cccc3c2n(c1=O)CCO3` reads 0.82 µM.
Regarding `O=c1c(-c2cccc([N+](=O)[O-])c2)nc2ccccc2n1Cc1cccc2ccccc12`, in data set [1], the EC50 entry is “Not Active”.
Turning to `Nc1ccc(C(=O)O)cc1-c1nc2ccccc2n(Cc2ccccc2)c1=O`, the EC50 in [1] (read-out: EC50) is greater than 10 µM.
The same measure, in the same setting: the result for `Nc1ccc([N+](=O)[O-])cc1-c1nc2cccc3c2n(c1=O)C(c1ccccc1)CO3` (centres undefined) reads greater than 10 µM.
